{"source": "ChEMBL document CHEMBL4028889", "about": "(2017)", "key": {"[1]": {"tested_on": "PC-12", "assay": "Neuroprotective activity against etoposide-induced apoptosis in rat PC12 cells assessed as cell viability at 3 uM pretreated for 4 hrs followed by etoposide challenge measured after 48 hrs by PrestoBlue assay (reference value: 52.13 +/- 1.13%)", "format": "functional", "settings": "read-out: Activity", "in_short": "(§1)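 PC12 cells were plated at 50000/well on collagen-coated plates and left overnight. They were pretreated 4 h with compound, then given 15 μg/mL etoposide. Viability was read at 48 h by PrestoBlue (ex 560/em 590 nm). n = 3, mean ± SEM, as % viability.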"}, "[2]": {"tested_on": "PC-12", "assay": "Neuroprotective activity against etoposide-induced apoptosis in rat PC12 cells assessed as cell viability at 0.1 uM pretreated for 4 hrs followed by etoposide challenge measured after 48 hrs by PrestoBlue assay relative to control", "format": "functional", "settings": "read-out: Activity", "in_short": "as §1"}, "[3]": {"tested_on": "IMR-90", "assay": "Neuroprotective activity against etoposide-induced apoptosis in human IMR90-c4 cells assessed as increase in cell viability at 0.1 uM pretreated for 4 hrs followed by etoposide challenge measured after 36 hrs by PrestoBlue assay relative to control", "format": "functional", "in_short": "(§2)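 IMR90-c4 iPSC-derived neurons were plated at 16000 cells/well on poly-D-lysine/laminin and matured. They were pretreated 4 h with compound, then given 15 μg/mL etoposide. Viability was read at 36 h by PrestoBlue fluorescence (ex 560/em 590 nm).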"}, "[4]": {"tested_on": "PC-12", "assay": "Induction of autophagy in rat PC12 cells after 48 hrs by MDC staining-based flow cytometric method", "format": "functional, cell-based", "in_short": "(§3)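 PC12 cells were treated for 48 h and then stained with 0.5 mM monodansylcadaverine for 30 min at 37 °C. Trypsinized cells were pooled with floating cells and resuspended in PBS/1% FBS. 10000 cells were read by flow cytometry in the FITC channel after gating out debris. MDC staining is expressed relative to vehicle.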"}, "[5]": {"tested_on": "PC-12", "assay": "Neuroprotective activity against etoposide-induced apoptosis in rat PC12 cells assessed as increase in Bcl2/Bax ratio at 3 uM pretreated for 4 hrs followed by etoposide challenge measured after 24 hrs by Western blot method", "format": "functional", "in_short": "(§4)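 PC12 cells were pretreated 4 h with compound before etoposide and lysed after 24 or 48 h. 50 μg protein was run on 10% SDS gel and blotted. Probes were Bcl-2 (1:1000), Bax (1:500) and actin, with HRP chemiluminescence and densitometric Bcl-2/Bax ratio. n = 2, mean ± SEM.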"}, "[6]": {"tested_on": "PC-12", "assay": "Induction of autophagy in rat PC12 cells assessed as increase in beclin 1 expression at 0.1 uM after 24 hrs by Western blot method relative to control", "format": "functional", "in_short": "(§5)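 PC12 lysates were taken after 24 h of compound treatment. 50 μg protein was run on 10% SDS gel and transferred to nitrocellulose. Blots were blocked in 5% BSA, probed overnight at 4 °C with beclin 1 (1:2000) and actin (1:5000), then HRP secondary. Chemiluminescence was quantified by densitometry.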"}, "[7]": {"tested_on": "PC-12", "assay": "Induction of autophagy in rat PC12 cells assessed as increase in beclin 1 expression after 24 hrs by Western blot method", "format": "functional, cell-based", "in_short": "as §5"}, "[8]": {"tested_on": "PC-12", "assay": "Neuroprotective activity against H2O2-induced apoptosis in rat PC12 cells assessed as increase in cell viability at 1 to 30 uM after 4 hrs by PrestoBlue assay", "format": "functional, cell-based", "in_short": "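PC12 cells were exposed to 400 μM H2O2 with compounds at 1–30 μM. Viability was measured after 4 h with PrestoBlue.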"}, "[9]": {"tested_on": "IMR90-c4", "assay": "Neuroprotective activity against etoposide-induced apoptosis in human IMR90-c4 cells assessed as increase in cell viability at 0.1 to 3 uM pretreated for 4 hrs followed by etoposide challenge measured after 36 hrs by PrestoBlue assay", "format": "functional, cell-based", "in_short": "as §2"}, "[10]": {"tested_on": "PC-12", "assay": "Neuroprotective activity against etoposide-induced apoptosis in rat PC12 cells assessed as increase in Bcl2/Bax ratio at 3 uM pretreated for 4 hrs followed by etoposide challenge measured after 48 hrs by Western blot method", "format": "functional, cell-based", "in_short": "as §4"}, "[11]": {"tested_on": "PC-12", "assay": "Neuroprotective activity against etoposide-induced apoptosis in rat PC12 cells assessed as increase in Bcl2/Bax ratio at 0.1 uM pretreated for 4 hrs followed by etoposide challenge measured after 24 hrs by Western blot method", "format": "functional", "in_short": "as §4"}, "[12]": {"target": "T1, Glutamate [NMDA] receptor (Homo sapiens) (UniProt Q05586+Q12879+Q13224+O15399+O60391+Q14957+Q8TCU5)", "assay": "Antagonist activity at NMDA receptor in human IMR90-c4 cells assessed as decrease in NMDA-mediated reduction in cell viability at 0.1 to 30 uM by PrestoBlue assay", "format": "cell-based", "in_short": "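Neurons differentiated from IMR90-c4 iPSCs over roughly 21 days, then challenged with 500 μM NMDA. Viability was read with PrestoBlue. n = 1 with 4 technical replicates; % viability given as mean ± SEM.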"}, "[13]": {"tested_on": "PC-12", "assay": "Neuroprotective activity against etoposide-induced apoptosis in rat PC12 cells assessed as increase in Bcl2/Bax ratio at 0.1 uM pretreated for 4 hrs followed by etoposide challenge measured after 48 hrs by Western blot method", "format": "functional, cell-based", "in_short": "as §4"}, "[14]": {"assay": "Neuroprotective activity against etoposide-induced apoptosis in human IMR90-c4 cells assessed as cell viability at 3 uM pretreated for 4 hrs followed by etoposide challenge measured after 36 hrs by PrestoBlue assay relative to control", "format": "functional", "settings": "read-out: Activity", "in_short": "as §2"}, "[15]": {"tested_on": "IMR90-c4", "assay": "Neuroprotective activity against etoposide-induced apoptosis in human IMR90-c4 cells assessed as increase in cell viability at 3 to 30 uM pretreated for 4 hrs followed by etoposide challenge measured after 36 hrs by PrestoBlue assay", "format": "functional, cell-based", "in_short": "as §2"}, "[16]": {"tested_on": "PC-12", "assay": "Neuroprotective activity in rat PC12 cells assessed as decrease in H2O2-induced reactive oxygen species generation at 10 uM by CellROX/DAPI-blue staining-based fluorescence microscopic method", "format": "functional, cell-based", "in_short": "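PC12 cells were grown in RPMI with 10% horse serum and 5% FBS on collagen-coated plates. ROS was induced with H2O2 and cells exposed to compound. Staining used CellROX green plus DAPI, imaged by fluorescence microscopy at 40×.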"}, "[17]": {"target": "T1, Glutamate [NMDA] receptor (Homo sapiens)", "assay": "Antagonist activity at NMDA receptor in human IMR90-c4 cells assessed as decrease in NMDA-mediated reduction in cell viability at 30 uM by PrestoBlue assay", "format": "cell-based", "in_short": "(§6)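 IMR90-c4 iPSCs differentiated to neurons (NSC, NPC, then 21 days maturation on poly-D-lysine/laminin). Neurons challenged with 500 μM NMDA. Viability read with PrestoBlue. n = 1 with 4 technical replicates, mean ± SEM.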"}, "[18]": {"target": "T1, Glutamate [NMDA] receptor (Homo sapiens)", "assay": "Antagonist activity at NMDA receptor in human IMR90-c4 cells assessed as decrease in NMDA-mediated reduction in cell viability at 0.1 to 10 uM by PrestoBlue assay", "format": "cell-based", "in_short": "as §6"}, "[19]": {"tested_on": "SH-SY5Y", "assay": "Neuroprotective activity against etoposide-induced apoptosis in human SH-SY5Y cells assessed as cell viability at 3 uM pretreated for 4 hrs followed by etoposide challenge measured after 12 to 48 hrs by PrestoBlue assay relative to control", "format": "functional", "settings": "read-out: Activity", "in_short": "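SH-SY5Y cells were plated at 50000/well and left overnight at 37 °C, 5% CO2. They were pretreated 4 h with compound, then given etoposide; methods give 5 μg/mL read at 48 h, while the legend states 5 μM for 12 h. PrestoBlue fluorescence (ex 560/em 590 nm).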"}, "[20]": {"tested_on": "PC-12", "assay": "Induction of autophagy in rat PC12 cells at 3 uM after 48 hrs by MDC staining-based flow cytometric method relative to control", "format": "functional", "in_short": "as §3"}, "[21]": {"tested_on": "PC-12", "assay": "Induction of autophagy in rat PC12 cells assessed as increase in beclin 1 expression at 3 uM after 24 hrs by Western blot method relative to control", "format": "functional", "in_short": "as §5"}, "[22]": {"tested_on": "PC-12", "assay": "Induction of autophagy in rat PC12 cells at 10 uM after 48 hrs by MDC staining-based flow cytometric method relative to control", "format": "functional", "in_short": "as §3"}}, "note": "Active and inactive are the calls of the source. No cut-off for these calls is given here."}
{"smiles": "CCOC(=O)Nc1ccc(NCc2ccc(C(F)(F)F)nc2)nc1N", "values": [{"measurement": "viability at 3 µM", "setting": "[1]", "value": 81.6, "unit": "%"}, {"measurement": "viability at 0.1 µM", "setting": "[2]", "value": 74, "unit": "%"}]}
{"smiles": "CCCOC(=O)Nc1ccc(NCc2ccc(F)cc2)nc1N", "values": [{"measurement": "viability at 3 µM", "setting": "[1]", "value": 46.7, "unit": "%"}]}
{"smiles": "CCOC(=O)Nc1ccc(NCc2ccccc2C(F)(F)F)nc1N", "values": [{"measurement": "viability at 3 µM", "setting": "[1]", "value": 82.8, "unit": "%"}]}
{"smiles": "CCOC(=O)Nc1ccc(NCc2ccc(C(F)(F)F)cc2)nc1N", "values": [{"measurement": "Activity", "setting": "[3]", "value": "75 - 76%"}, {"measurement": "Activity", "setting": "[4]", "value": "Dose-dependent effect"}, {"measurement": "Activity", "setting": "[5]", "value": 232, "unit": "%"}, {"measurement": "Activity", "setting": "[6]", "value": 18, "unit": "%"}, {"measurement": "Activity", "setting": "[7]", "value": "Dose-dependent effect"}, {"measurement": "viability at 3 µM", "setting": "[1]", "value": 68.4, "unit": "%"}, {"measurement": "Activity", "setting": "[8]", "value": "inactive"}, {"measurement": "Activity", "setting": "[9]", "value": "Active"}, {"measurement": "Activity", "setting": "[10]", "value": "inactive"}, {"measurement": "Activity", "setting": "[11]", "value": 159, "unit": "%"}, {"measurement": "viability at 0.1 µM", "setting": "[2]", "value": 84, "unit": "%"}, {"measurement": "inhibition", "setting": "[12]", "value": "inactive"}, {"measurement": "Activity", "setting": "[13]", "value": "inactive"}]}
{"smiles": "Nc1nc(NCc2ccc(F)cc2)ccc1NC(=O)OCCCl", "values": [{"measurement": "viability at 3 µM", "setting": "[1]", "value": 53.9, "unit": "%"}]}
{"smiles": "CCOC(=O)Nc1ccc(OCc2ccc(C(F)(F)F)cc2)nc1N", "values": [{"measurement": "Activity", "setting": "[7]", "value": "Dose-dependent effect"}, {"measurement": "Activity", "setting": "[10]", "value": "inactive"}, {"measurement": "viability at 3 µM", "setting": "[14]", "value": 65, "unit": "%"}]}
{"smiles": "CCOC(=O)Nc1ccc(NCc2ccccc2)nc1", "values": [{"measurement": "viability at 3 µM", "setting": "[1]", "value": 67.5, "unit": "%"}]}
{"smiles": "CCOC(=O)Nc1ccc(NCc2ccc(C)cc2)nc1N", "values": [{"measurement": "viability at 3 µM", "setting": "[1]", "value": 136, "unit": "%"}]}
{"smiles": "CCOC(=O)Nc1ccc(NCc2ccc(F)cc2)nc1N", "note": "[FLUPIRTINE]", "values": [{"measurement": "Activity", "setting": "[15]", "value": "Active"}, {"measurement": "Activity", "setting": "[5]", "value": 68, "unit": "%"}, {"measurement": "Activity", "setting": "[16]", "value": "Active"}, {"measurement": "viability at 3 µM", "setting": "[1]", "value": 79.5, "unit": "%"}, {"measurement": "Activity", "setting": "[8]", "value": "Active"}, {"measurement": "inhibition", "setting": "[17]", "value": "Active"}, {"measurement": "inhibition", "setting": "[18]", "value": "inactive"}, {"measurement": "viability at 3 µM", "setting": "[19]", "value": 69, "unit": "%"}, {"measurement": "Activity", "setting": "[10]", "value": "inactive"}, {"measurement": "fold change (FC)", "setting": "[20]", "value": 2}, {"measurement": "Activity", "setting": "[21]", "value": 32, "unit": "%"}, {"measurement": "viability at 3 µM", "setting": "[14]", "value": 70, "unit": "%"}, {"measurement": "fold change (FC)", "setting": "[22]", "value": 8}]}
